We go through 16 compounds from ChEMBL document CHEMBL1123287, “7-Aroyl-2,3-dihydrobenzo[b]furan-3-carboxylic acids and 7-benzoyl-2,3-dihydrobenzo[b]thiophene-3-carboxylic acids as analgesic agents” (1986).

Converted amounts (≈) assume the structure as drawn.

The species named for test [1] is Mus musculus. Put plainly: Analgesic activity tested by phenylquinone induced writhing test in mice. Type of test: functional.
Test [2] has as its target T1, Prostaglandin E synthase (Bos taurus) (UniProt Q95L14).
T1 sequence (whole entry): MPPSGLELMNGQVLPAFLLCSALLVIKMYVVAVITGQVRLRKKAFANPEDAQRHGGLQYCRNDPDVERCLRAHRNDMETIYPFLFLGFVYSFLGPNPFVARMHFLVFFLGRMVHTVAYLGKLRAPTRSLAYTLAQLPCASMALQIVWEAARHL
Put plainly: Ability to inhibit prostaglandin synthetase ([3H]PGE2 synthesis) from [3H]arachidonic acid in bovine seminal vesicles. In short, it runs like this:
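Formation of [³H]-PGE₂ was measured at no fewer than four compound concentrations, each run in duplicate. ID₅₀, the dose expected to give 50% inhibition of prostaglandin synthesis, was read from dose-response lines.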

For test [3], the system named is Mus musculus. Nature of the test: Compound was tested orally for its ability to induce gastric lesions in fasted mice (8-animals per group). Type of test: functional. Particulars: Stomach, po. An outline of the steps:
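Male mice (eight per group) fasted overnight, then dosed orally. Killed 4 h later; stomachs removed, stretched and examined for bleeding mucosal erosions. ED50 is the dose expected to cause observable mucosal damage in 50% of animals, calculated from dose-response lines.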

On to `O=C(c1ccccc1)c1cc(Br)cc2c1OCC2C(=O)O` (stereo not given), for which the ED50 (usually the dose at which the effect has come halfway, by size or by number of responders) in the test listed under Mus musculus [1] is over 5 mg/kg. `O=C(c1ccccc1)c1cc(Cl)cc2c1[S+]([O-])CC2C(=O)O` (stereo not given) registered an ID50 in test [2] of over 50 µg/mL. In the test filed under Mus musculus [1], this compound displayed an ED50 of over 5 mg/kg. `O=C(c1cccs1)c1cc(Cl)cc2c1OCC2C(=O)O` (stereo not given) yielded an ED50 in the test filed under Mus musculus [1] of over 4 mg/kg. Take `O=C(c1ccccc1)c1cc(Cl)cc2c1OCC2C(=O)O` (stereo not given): the ED50 in the test on Mus musculus [3] came to 150 mg/kg; in the test listed under Mus musculus [1] it was 0.8 mg/kg. Further, in test [2], the ID50 was 0.25 µg/mL (≈ 0.826 µM). As to `O=C(c1ccccc1)c1cc(Br)cc2c1SCC2C(=O)O` (stereo not given), the ID50 in test [2] was 1.4 µg/mL (≈ 3.85 µM). Also, it took a dose of 1.3 mg/kg to reach the 50% effect level in the test filed under Mus musculus [1] (ED50).

As to `Cc1cc(CC(=O)O)n(C)c1C(=O)c1ccc(Cl)cc1` [ZOMEPIRAC], the ED50 in the test with Mus musculus [3] worked out at 8 mg/kg; in the test filed under Mus musculus [1] it was 0.6 mg/kg. The ID50 in test [2] worked out at 0.6 µg/mL (≈ 2.06 µM). Consider `O=C(c1ccc(Cl)cc1)c1cc(Cl)cc2c1OCC2C(=O)O` (stereo not given), for which the ED50 in the test filed under Mus musculus [1] was over 4 mg/kg. The same measure, in the same setting: the value for `COC(=O)C1COc2c(C(=O)c3ccccc3)cc(Cl)cc21` (stereo not given) was 13 mg/kg; that for `O=C(c1ccccc1)c1ccc2c(c1)C(C(=O)O)CS2` (stereo not given) was over 10 mg/kg.

As for `O=C(c1ccccc1)c1cc(Cl)cc2c1SCC2C(=O)O` (stereo not given), the ED50 in the test on Mus musculus [3] amounted to 23 mg/kg; in the test filed under Mus musculus [1], 0.8 mg/kg. The same compound registered an ID50 in test [2] of 0.8 µg/mL (≈ 2.51 µM). In the same order, the values of `O=C(c1ccccc1)c1cccc2c1SCC2C(=O)O` (stereo not given) are 13 mg/kg, 0.6 mg/kg and 1.2 µg/mL (≈ 4.22 µM). `O=C(c1ccccc1)c1cc(Cl)cc2c1S(=O)(=O)CC2C(=O)O` (stereo not given) came in with an ID50 in test [2] of over 50 µg/mL. In the test listed under Mus musculus [1], the ED50 is over 5 mg/kg. As for `O=C(c1ccccc1)c1cc(F)cc2c1OCC2C(=O)O` (stereo not given), the 50% effective dose (ED50) in the test filed under Mus musculus [1] is 2.9 mg/kg. `O=C(c1ccccc1)c1cccc2c1COC2C(=O)O` (stereo not given) yielded an ID50 in test [2] of 5 µg/mL (≈ 18.6 µM). This compound also returned an ED50 in the test filed under Mus musculus [1] of over 16 mg/kg. In the same order, the values of `Cc1cc(C(=O)c2ccccc2)c2c(c1)C(C(=O)O)CO2` (stereo not given) are 2 µg/mL (≈ 7.08 µM) and 1.9 mg/kg.

The compound `O=C(c1ccccc1)c1cccc2c1OCC2C(=O)O` (stereo not given) registered an ID50 in test [2] of 0.7 µg/mL (≈ 2.61 µM). The compound also yielded an ED50 in the test listed under Mus musculus [1] of 2.8 mg/kg.
